Measurements gathered from unrelated publications.
Compare with care: the assays were run in different laboratories.

Structure (SMILES) | test system | conditions | measurement | result
O=C(Nc1cc(F)c(F)c(F)c1)c1ccc(F)c(S(=O)(=O)NCc2cccc(B(O)O)c2)c1 | male Sprague-Dawley rat, plasma | intravenous, 2 mg/kg | MRT(0-inf) | 0.83 h
CC(C)(O)c1ccccc1-c1ccc2[nH]c(/C=C/c3ccc(C(F)(F)F)cc3)nc2c1 | male human, plasma | oral, 1 mg, single dose, fasted | Tmax | 4.44 h
CC(=O)Nc1nnc(N2CCN([C@@H](C)c3ccc4c(c3)OCO4)CC2)s1 | rabbit, plasma | 1 µM | fraction unbound | 0.059
CC(C)n1cc(C#N)c2cc(-n3cc(C(=O)O)cn3)ccc21 | human, plasma | oral, 10 mg, single dose, fasted, healthy volunteers | Tmax | 2.8 h
Cn1cc(-c2ccc(S(=O)(=O)[C@@H]3C[C@@H](C(=O)NC4(C#N)CC4)N(C(=O)C4(C(F)(F)F)CC4)C3)c(C(F)(F)F)c2)cn1 | human, plasma | oral, 30 mg, single dose, fasted, healthy volunteers | Tmax | 4.51 h
CCc1cc(C(=O)NC)c2nccc(N3CCc4c(cc(Cn5ccnc5)cc4-c4cn(C)nc4C(F)(F)F)C3=O)c2c1 | male Sprague-Dawley rat, plasma | intravenous, 3 mg/kg | MRT(0-inf) | 0.4 h
COc1ccc([C@@H]2CN(C(=O)[C@@H](O)CO)C[C@@]2(C)[C@@H](C)O)cc1OC1CN(c2ccc(C)cn2)C1 | human, plasma | oral, 10 mg, single dose, healthy volunteers | Tmax | 2 h
C[C@@H](Nc1cc(F)cc(F)c1)c1cc(C(=O)N(C)C)cc2c(=O)cc(N3CCOCC3)oc12 | human, plasma | oral, 60 mg, patients | Tmax | 4.08 h
Oc1c(Br)cc(Cl)c2cccnc12 | Sprague-Dawley rat, plasma | subcutaneous, 10 mg/kg | MRT | 7.8 h
CCOC(=O)[C@@]12C[C@@H]1[C@@H](n1ccc3c(NC)nc(C#Cc4ccc(Cl)s4)nc31)[C@H](O)[C@@H]2O | male Sprague-Dawley rat, plasma | oral, 1 mg/kg | MRT | 2.34 h
C=CC(=O)N(C)CCOc1c(N)ncnc1-c1cc(F)cc(NC(=O)c2ccc(C3CC3)cc2F)c1C | human, blood | oral, 100 mg, single dose, healthy volunteers | Tmax | 1.03 h
